From article PMC2908238 (Journal of neurochemistry, 2010)

How the values were obtained:
[1] = Electron microscopy, morphology of assemblies; format: physicochemical; conditions: EM, 10 µM peptide, pH 7.4, 25°C, agitation 200 rpm; for Morphology after 72 h of incubation: 72 h (Aβ40 analogues)
Method in brief: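 Peptide from HFIP films, dissolved in 60 mM NaOH, diluted with water, sonicated 1 min, adjusted to 10 µM in 20 mM sodium phosphate pH 7.4; incubated 25°C with 200 rpm orbital shaking. Aliquots adsorbed 20 min on glow-discharged carbon-coated Formvar grids, wicked, fixed 2.5% glutaraldehyde 4 min, stained 1% uranyl acetate 3 min, air-dried; transmission EM.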

Dynamic light scattering = format: physicochemical; conditions: 10 µM peptide, pH 7.4, filtered 20 nm, quiescent incubation
Method in brief: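 HFIP-treated peptide films dissolved in 60 mM NaOH, diluted with water, sonicated 1 min, then brought to 10 µM in 20 mM sodium phosphate, pH 7.4. Passed through 20-nm filter before first reading; kept at room temperature, no agitation, up to 14 days. 633-nm He-Ne laser, 90° scattering, multitau correlator; size distribution from regularization deconvolution. Representative of two independent experiments.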

[2] = 5 µM, 37°C, without agitation, ref Ciccotosto et al. 2004; cited from earlier work

Substance	Morphology after 72 h of incubation [1]	DLS intensity spikes (fibril formation) after 7 days (Dynamic light scattering; 7 days)	Hydrodynamic radius (RH) of particles after 7 days (Dynamic light scattering; DLS, 7 days)	Hydrodynamic radius (RH) of particles after 14 days (Dynamic light scattering; DLS, 14 days)	Morphology after 24 h of incubation ([1]; 24 h (Aβ42 analogues))	Morphology initially and after 72 h of incubation [2]
Aβ40: wild-type amyloid β-protein, 40-residue alloform, synthesized by Fmoc chemistry	did not change					
Aβ42: wild-type amyloid β-protein, 42-residue alloform, synthesized by Fmoc chemistry		no intensity spikes	the same distribution	100–200 nm	abundant fibrils	non-fibrillar morphology
[Val^35]Aβ40: Aβ40 analogue with Met^35 substituted by Val	mixture of oligomers and fibrils					
